According to ChEMBL document CHEMBL4414574, “Structure-Based Discovery and Development of a Series of Potent and Selective Bromodomain and Extra-Terminal Protein Inhibitors” (J Med Chem, 2019):
Calls of active or inactive are those of the source. The calls are words filed in the database; no cut-off is given here.

What was measured:
[1] = Half life in ICR mouse at 10 mg/kg, po administered via gavage measured after 0.25 to 24 hrs by UPLC/MS analysis; assay type: ADME, organism-based; conditions: in vivo
Outline: (§1)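 Male ICR mice dosed orally in 1% DMSO/0.5% HPMC vehicle; plasma or brain drug levels used to derive Tmax, Cmax, AUC0-t, AUC0-inf and T1/2.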

[2] = target: T1, Bromodomain-containing protein 4 (Homo sapiens, UniProt O60885); assay: Displacement of 5-FITC labelled (+)-JQ1 from His6-tagged human BRD4 bromodomain 1 expressed in Escherichia coli BL21(DE3) )-codon plus-RIL cells incubated for 4 hrs in dark condition by fluorescence anisotropy binding assay
[3] = target: Histone acetyltransferase p300 (Homo sapiens) (UniProt Q09472); assay: Inhibition of EP300 (unknown origin) at 1 uM
Outline: (§2)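 Bromodomain binding panel (32 bromodomains) screened at 1 μM; primary binding read-out reported as percent of control, lower values meaning stronger binding.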

[4] = target: T1, Bromodomain-containing protein 4; assay: Inhibition of BRD4 bromodomain 2 (unknown origin)
[5] = Cmax in ICR mouse at 10 mg/kg, po administered via gavage measured after 0.25 to 24 hrs by UPLC/MS analysis; assay type: ADME, organism-based; parameters: dose 10 mg/kg, route oral; conditions: in vivo; outline: as §1
[6] = target: Bromodomain-containing protein 2 (Homo sapiens) (UniProt P25440); assay: Inhibition of BRD2 bromodomain 1 (unknown origin)
[7] = target: Bromodomain-containing protein 2 (Homo sapiens) (UniProt P25440); assay: Inhibition of BRD2 bromodomain 2 (unknown origin); outline: as §2
[8] = Tmax in ICR mouse at 10 mg/kg, po administered via gavage measured after 0.25 to 24 hrs by UPLC/MS analysis; assay type: ADME, organism-based; conditions: in vivo
Outline: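 Male ICR mice dosed orally (3, 10 or 100 mg/kg, per line) in 1% DMSO/0.5% HPMC vehicle; plasma drug levels measured.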

[9] = target: T1, Bromodomain-containing protein 4; assay: Inhibition of BRD4 bromodomain 1 (unknown origin)
Outline: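 BRD4 BD1 (His6-tagged, E. coli BL21(DE3)-expressed, Ni-NTA purified) at 10 nM with 5 nM FITC-labelled (+)-JQ1 tracer; 50 mM HEPES pH 7.4, 150 mM NaCl, 0.5 mM CHAPS, DMSO 2‰ final; graded inhibitor; 4 h dark equilibration at room temperature; fluorescence anisotropy read (ex 485/em 530 nm). IC50 from two independent experiments in duplicate, mean ± SEM.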

[10] = system: MM1.S; assay: Antiproliferative activity against human MM1S cells after 72 hrs by CCK8 or SRB assay; assay type: functional, cell-based
Outline: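 IC50 against MM.1S cell proliferation was taken as the mean of three independent experiments, each run in triplicate, reported with SEM.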

[11] = AUC (0 to infinity) in ICR mouse at 10 mg/kg, po administered via gavage measured after 0.25 to 24 hrs by UPLC/MS analysis; assay type: ADME, organism-based; parameters: dose 10 mg/kg, route oral, time infinity; conditions: in vivo
Outline: (§3)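 Male ICR mice were dosed orally in 1% DMSO/0.5% HPMC vehicle. Plasma (and brain, where stated) concentrations gave Tmax, Cmax, T1/2, AUC0-t and AUC0-inf.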

[12] = AUC (0 to t) in ICR mouse at 10 mg/kg, po administered via gavage measured after 0.25 to 24 hrs by UPLC/MS analysis; assay type: ADME, organism-based; parameters: time 0.25-24 hr, dose 10 mg/kg, route oral; conditions: in vivo; outline: as §3
[13] = system: MDA-MB-436; assay: Antiproliferative activity against human MDA-MB-436 cells after 72 hrs by CCK8 or SRB assay; assay type: functional, cell-based
[14] = system: MDA-MB-468; assay: Antiproliferative activity against human MDA-MB-468 cells after 72 hrs by CCK8 or SRB assay; assay type: functional, cell-based
[15] = system: HuTu80; assay: Antiproliferative activity against human HuTu 80 cells after 72 hrs by CCK8 or SRB assay; assay type: functional, cell-based
[16] = system: NCI-H1299; assay: Antiproliferative activity against human NCI-H1299 cells after 72 hrs by CCK8 or SRB assay; assay type: functional, cell-based
[17] = system: AGS; assay: Antiproliferative activity against human AGS cells after 72 hrs by CCK8 or SRB assay; assay type: functional, cell-based
[18] = system: HT-29; assay: Antiproliferative activity against human HT-29 cells after 72 hrs by CCK8 or SRB assay; assay type: functional, cell-based
[19] = system: RKO; assay: Antiproliferative activity against human RKO cells after 72 hrs by CCK8 or SRB assay; assay type: functional, cell-based
[20] = system: KG-1; assay: Antiproliferative activity against human KG1 cells after 72 hrs by CCK8 or SRB assay; assay type: functional, cell-based
[21] = organism: Homo sapiens; assay: Antiproliferative activity against human TY82 cells after 72 hrs by CCK8 or SRB assay; assay type: functional, cell-based
[22] = system: Hep 3B2; assay: Antiproliferative activity against human Hep3B cells after 72 hrs by CCK8 or SRB assay; assay type: functional, cell-based
[23] = system: MV4-11; assay: Antiproliferative activity against human MV4-11 cells after 72 hrs by CCK8 or SRB assay; assay type: functional, cell-based
[24] = system: A549; assay: Antiproliferative activity against human A549 cells after 72 hrs by CCK8 or SRB assay; assay type: functional, cell-based
[25] = system: SW-620; assay: Antiproliferative activity against human SW620 cells after 72 hrs by CCK8 or SRB assay; assay type: functional, cell-based
[26] = system: BT-549; assay: Antiproliferative activity against human BT549 cells after 72 hrs by CCK8 or SRB assay; assay type: functional, cell-based
[27] = system: SK-OV-3; assay: Antiproliferative activity against human SKOV3 cells after 72 hrs by CCK8 or SRB assay; assay type: functional, cell-based
[28] = system: NCI-H522; assay: Antiproliferative activity against human NCI-H522 cells after 72 hrs by CCK8 or SRB assay; assay type: functional, cell-based

Chain of Bromodomain-containing protein 2 (Homo sapiens) (P25440 whole entry, looked up): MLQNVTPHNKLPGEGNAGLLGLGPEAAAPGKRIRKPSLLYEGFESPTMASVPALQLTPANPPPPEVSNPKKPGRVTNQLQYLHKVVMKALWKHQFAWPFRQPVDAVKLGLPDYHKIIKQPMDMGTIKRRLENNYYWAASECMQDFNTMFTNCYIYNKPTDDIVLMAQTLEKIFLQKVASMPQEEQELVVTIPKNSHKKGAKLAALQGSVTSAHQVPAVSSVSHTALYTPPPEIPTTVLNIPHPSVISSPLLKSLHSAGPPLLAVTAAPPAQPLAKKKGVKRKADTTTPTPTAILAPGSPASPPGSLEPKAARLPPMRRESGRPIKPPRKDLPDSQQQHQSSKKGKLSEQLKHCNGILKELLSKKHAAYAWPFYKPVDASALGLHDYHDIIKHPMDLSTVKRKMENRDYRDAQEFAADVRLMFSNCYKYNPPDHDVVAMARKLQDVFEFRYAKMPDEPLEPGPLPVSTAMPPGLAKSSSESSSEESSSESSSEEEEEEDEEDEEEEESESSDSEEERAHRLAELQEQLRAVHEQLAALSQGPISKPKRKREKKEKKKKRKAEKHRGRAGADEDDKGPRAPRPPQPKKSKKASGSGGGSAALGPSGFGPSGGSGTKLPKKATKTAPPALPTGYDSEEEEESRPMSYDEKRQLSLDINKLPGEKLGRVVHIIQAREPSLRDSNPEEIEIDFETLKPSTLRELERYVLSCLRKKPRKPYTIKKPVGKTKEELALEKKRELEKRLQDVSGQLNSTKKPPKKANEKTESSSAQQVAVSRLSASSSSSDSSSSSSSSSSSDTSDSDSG
Chain of Histone acetyltransferase p300 (Homo sapiens) (Q09472 whole entry): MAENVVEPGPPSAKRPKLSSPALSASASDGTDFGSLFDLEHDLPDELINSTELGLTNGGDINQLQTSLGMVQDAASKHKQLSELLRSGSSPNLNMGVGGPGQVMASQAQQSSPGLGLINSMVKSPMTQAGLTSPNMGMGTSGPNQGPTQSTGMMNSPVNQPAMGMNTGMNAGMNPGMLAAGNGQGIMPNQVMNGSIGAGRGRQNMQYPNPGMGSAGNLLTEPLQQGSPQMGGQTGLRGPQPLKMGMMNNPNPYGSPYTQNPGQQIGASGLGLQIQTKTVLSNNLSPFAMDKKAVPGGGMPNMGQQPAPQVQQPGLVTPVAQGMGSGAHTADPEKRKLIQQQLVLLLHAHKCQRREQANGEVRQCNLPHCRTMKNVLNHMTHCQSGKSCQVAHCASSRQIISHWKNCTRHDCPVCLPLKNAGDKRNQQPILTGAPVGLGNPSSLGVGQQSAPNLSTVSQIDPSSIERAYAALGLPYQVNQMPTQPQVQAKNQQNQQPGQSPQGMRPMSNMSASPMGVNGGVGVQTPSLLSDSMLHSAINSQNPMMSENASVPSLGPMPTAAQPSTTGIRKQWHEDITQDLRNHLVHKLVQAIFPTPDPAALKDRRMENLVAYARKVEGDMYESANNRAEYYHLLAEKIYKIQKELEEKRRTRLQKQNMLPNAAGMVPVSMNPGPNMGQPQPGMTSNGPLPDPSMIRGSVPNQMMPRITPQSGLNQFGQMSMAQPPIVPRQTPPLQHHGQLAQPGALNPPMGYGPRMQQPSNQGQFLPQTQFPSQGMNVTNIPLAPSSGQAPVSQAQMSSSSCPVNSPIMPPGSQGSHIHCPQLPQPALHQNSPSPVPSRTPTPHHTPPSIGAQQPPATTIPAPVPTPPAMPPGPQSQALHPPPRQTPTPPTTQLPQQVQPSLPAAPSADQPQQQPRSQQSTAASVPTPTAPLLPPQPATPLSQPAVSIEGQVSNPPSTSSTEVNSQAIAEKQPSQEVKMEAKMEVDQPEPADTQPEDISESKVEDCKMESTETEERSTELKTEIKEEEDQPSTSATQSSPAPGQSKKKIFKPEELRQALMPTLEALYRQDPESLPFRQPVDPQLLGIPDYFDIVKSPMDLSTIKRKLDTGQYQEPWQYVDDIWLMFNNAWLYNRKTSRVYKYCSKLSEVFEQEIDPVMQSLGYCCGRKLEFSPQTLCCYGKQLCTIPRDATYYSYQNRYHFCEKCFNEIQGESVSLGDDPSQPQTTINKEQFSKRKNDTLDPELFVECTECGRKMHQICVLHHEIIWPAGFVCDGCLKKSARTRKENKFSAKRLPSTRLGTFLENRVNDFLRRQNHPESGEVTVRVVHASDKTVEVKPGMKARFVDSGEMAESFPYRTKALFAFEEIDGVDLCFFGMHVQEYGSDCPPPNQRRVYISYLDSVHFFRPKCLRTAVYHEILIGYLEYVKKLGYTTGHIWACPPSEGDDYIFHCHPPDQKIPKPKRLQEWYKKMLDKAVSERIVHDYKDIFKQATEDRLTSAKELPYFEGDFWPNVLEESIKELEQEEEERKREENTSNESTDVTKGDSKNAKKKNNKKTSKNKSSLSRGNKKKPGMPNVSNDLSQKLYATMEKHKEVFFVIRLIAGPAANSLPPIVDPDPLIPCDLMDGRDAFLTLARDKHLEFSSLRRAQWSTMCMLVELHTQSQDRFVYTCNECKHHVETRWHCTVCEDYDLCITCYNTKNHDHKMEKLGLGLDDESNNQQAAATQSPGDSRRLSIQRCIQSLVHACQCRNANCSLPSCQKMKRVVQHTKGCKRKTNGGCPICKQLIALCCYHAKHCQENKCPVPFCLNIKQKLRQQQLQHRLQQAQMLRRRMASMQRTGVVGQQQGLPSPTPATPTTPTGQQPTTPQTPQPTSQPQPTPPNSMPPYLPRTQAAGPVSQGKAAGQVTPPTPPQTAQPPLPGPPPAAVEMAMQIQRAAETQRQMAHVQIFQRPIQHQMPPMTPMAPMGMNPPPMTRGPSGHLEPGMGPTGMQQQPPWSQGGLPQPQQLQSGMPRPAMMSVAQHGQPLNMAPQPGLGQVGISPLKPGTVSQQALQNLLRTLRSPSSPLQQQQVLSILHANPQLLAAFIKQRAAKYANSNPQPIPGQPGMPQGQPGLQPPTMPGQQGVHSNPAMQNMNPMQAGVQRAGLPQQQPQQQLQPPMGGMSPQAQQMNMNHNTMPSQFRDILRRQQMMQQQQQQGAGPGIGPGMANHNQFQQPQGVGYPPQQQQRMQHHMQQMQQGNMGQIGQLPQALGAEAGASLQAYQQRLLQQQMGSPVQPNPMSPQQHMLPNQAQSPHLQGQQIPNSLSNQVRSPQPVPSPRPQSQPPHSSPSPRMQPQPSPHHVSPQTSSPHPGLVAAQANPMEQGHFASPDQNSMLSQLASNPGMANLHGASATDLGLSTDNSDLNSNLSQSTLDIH

Cc1ccc(-n2nc(C(=O)N3CCN(C)CC3)nc2-c2ccc3c(c2)N(C2CCCC2)[C@H](C)C(=O)N3C)cc1F
half-life [1]: 90 min
IC50 [2]: 0.0042 µM
inhibition [3]: inactive
inhibition [4]: Active
Cmax [5]: 4.97 µg/mL
inhibition activity call (active/inactive) [6]: Active
inhibition [7]: Active
Tmax [8]: 18 min
inhibition [9]: Active
IC50 [10]: 0.013 µM
AUC(0-inf) [11]: 8.37 µg·h/mL
AUC(0-t) [12]: 8.15 µg·h/mL

Cc1ccc(-n2nc(C(=O)N3CCN(C)CC3)nc2-c2ccc3c(c2)N(C2CCCC2)[C@H](C)C(=O)N3C)c(C)c1
IC50 [2]: 0.0045 µM
IC50 [10]: 0.0178 µM

Cc1ccc(-n2nc(C(=O)N(C)CCN(C)C)nc2-c2ccc3c(c2)N(C2CCCC2)[C@H](C)C(=O)N3C)cc1
IC50 [2]: 0.007 µM
inhibition [3]: inactive
inhibition [4]: Active
inhibition activity call (active/inactive) [6]: Active
inhibition [7]: Active
inhibition [9]: Active
IC50 [10]: 0.0162 µM

Cc1sc2c(c1C)C(c1ccc(Cl)cc1)=N[C@@H](CC(=O)OC(C)(C)C)c1nnc(C)n1-2
Activity [13]: Active
Activity [14]: Active
Activity [15]: Active
Activity [16]: Active
Activity [17]: Active
Activity [18]: Active
Activity [19]: Active
Activity [20]: Active
Activity [21]: Active
Activity [22]: Active
Activity [23]: Active
Activity [24]: Active
Activity [25]: Active
Activity [26]: Active
Activity [27]: Active
Activity [28]: Active

Cc1ccc(-n2nc(C(=O)N3CCC4(CCCC4)CC3)nc2-c2ccc3c(c2)N(C2CCCC2)[C@H](C)C(=O)N3C)cc1
IC50 [2]: 0.0272 µM
IC50 [10]: 2.4 µM

C[C@@H]1C(=O)N(C)c2ccc(-c3nc(C(=O)N4CCN(C)CC4)nn3-c3ccc(Cl)cc3)cc2N1C1CCCC1
IC50 [2]: 0.0068 µM
IC50 [10]: 0.0485 µM

Cc1ccc(-n2nc(C(=O)N3CCN(C4CC4)CC3)nc2-c2ccc3c(c2)N(C2CCCC2)[C@H](C)C(=O)N3C)cc1
IC50 [2]: 0.0059 µM
IC50 [10]: 0.0875 µM

Cc1ccc(-n2nc(C(=O)N3CCC4(CCOC4)CC3)nc2-c2ccc3c(c2)N(C2CCCC2)[C@H](C)C(=O)N3C)cc1
IC50 [2]: 0.0079 µM
IC50 [10]: 0.485 µM

CCN1CCN(C(=O)c2nc(-c3ccc4c(c3)N(C3CCCC3)[C@H](C)C(=O)N4C)n(-c3ccc(C)cc3)n2)CC1
IC50 [2]: 0.0058 µM
IC50 [10]: 0.0251 µM

Cc1ccc(-n2nc(C(=O)N3C4CCC3CN(C)C4)nc2-c2ccc3c(c2)N(C2CCCC2)[C@H](C)C(=O)N3C)cc1
IC50 [2]: 0.0066 µM
inhibition [3]: inactive
inhibition [4]: Active
inhibition activity call (active/inactive) [6]: Active
inhibition [7]: Active
inhibition [9]: Active
IC50 [10]: 0.0079 µM

Cc1ccc(-n2nc(C(=O)N3CCN4CCCC4C3)nc2-c2ccc3c(c2)N(C2CCCC2)[C@H](C)C(=O)N3C)cc1 (stereo partly drawn)
IC50 [2]: 0.0087 µM
inhibition [3]: inactive
inhibition [4]: Active
inhibition activity call (active/inactive) [6]: Active
inhibition [7]: Active
inhibition [9]: Active
IC50 [10]: 0.0064 µM

Cc1ccc(-n2nnnc2-c2ccc3c(c2)N(C2CC2)C(C)C(=O)N3C)cc1 (stereo not drawn)
IC50 [2]: 0.0144 µM
IC50 [10]: 0.0477 µM

Cc1ccc(-n2nc(C(=O)N3CCCN(C)CC3)nc2-c2ccc3c(c2)N(C2CCCC2)[C@H](C)C(=O)N3C)cc1
inhibition [3]: inactive
inhibition [4]: Active
inhibition activity call (active/inactive) [6]: Active
inhibition [7]: Active
inhibition [9]: Active
IC50 [10]: 0.008 µM

Cc1ccc(-n2nc(C(=O)N3C[C@@H](NC(=O)OC(C)(C)C)C4(CC4)C3)nc2-c2ccc3c(c2)N(C2CCCC2)[C@H](C)C(=O)N3C)cc1
IC50 [2]: 0.0096 µM
IC50 [10]: 0.485 µM

C[C@@H]1C(=O)N(C)c2ccc(-c3nc(C(=O)N4CCN(C)CC4)nn3-c3ccccc3)cc2N1C1CCCC1
IC50 [2]: 0.0071 µM
IC50 [10]: 0.0601 µM

Cc1ccc(-n2nc(C(=O)N3C[C@@H](N)C4(CC4)C3)nc2-c2ccc3c(c2)N(C2CCCC2)[C@H](C)C(=O)N3C)cc1
IC50 [2]: 0.0061 µM
IC50 [10]: 0.0435 µM

Cc1ccc(-n2nnnc2-c2ccc3c(c2)N(C2CCCC2)C(C)C(=O)N3C)cc1 (stereo not drawn)
IC50 [2]: 0.0095 µM
IC50 [10]: 1.23 µM

Cc1ccc(-n2nc(C(=O)N3CC4CCC(C3)N4C)nc2-c2ccc3c(c2)N(C2CCCC2)[C@H](C)C(=O)N3C)cc1
IC50 [2]: 0.0046 µM
inhibition [3]: inactive
inhibition [4]: Active
inhibition activity call (active/inactive) [6]: Active
inhibition [7]: Active
inhibition [9]: Active
IC50 [10]: 0.0101 µM

Cc1ccc(N2C(=O)CSC2c2ccc3c(c2)N(C2CC2)C(C)C(=O)N3C)cc1 (stereo not drawn)
IC50 [2]: 0.142 µM

Cc1onc(-c2ccccc2)c1-c1ccc2c(c1)N(C1CCCC1)[C@H](C)C(=O)N2C
IC50 [2]: 0.1 µM

Cc1ccc(-n2nc(C(=O)N3CCN(C(C)C)CC3)nc2-c2ccc3c(c2)N(C2CCCC2)[C@H](C)C(=O)N3C)cc1
IC50 [2]: 0.0048 µM
IC50 [10]: 0.125 µM
